Hits are enriched below; roughly 3.1% of the tested compounds scored in any of these assays.
ERAP1 HTS inh: human ERAP1 aminopeptidase inhibitors, primary screen, biochemical, single point, plate reader | AID 652197, 2013 | inhibition, % at 10.7 µM | recombinant ERAP1, Leu-AMC fluorescence, 60 min | 340,000 tested, 0.15% active;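 active means mean replicate inhibition of at least 30%, or all replicates individually reaching that 30% level; inactive means mean below 30% and not every replicate reaching it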;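 further: 0% = neutral control wells and 100% = L-leucinethiol positive control wells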
S100A4 inh HTS: inhibitors of S100A4-myosin IIA peptide binding, primary screen, biochemical, fluorescence polarization, TAMRA-MyoIIA peptide; inhibition, % at 10.7 µM; 360,000 tested, 0.14% active; AID 652163, 2013;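 active means mean inhibition of at least 70% across replicates, with every replicate also reaching that level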
Target sequence (P26447 whole entry, looked up): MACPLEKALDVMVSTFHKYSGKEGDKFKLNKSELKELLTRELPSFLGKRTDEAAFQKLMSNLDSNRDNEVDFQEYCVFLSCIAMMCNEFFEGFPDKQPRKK
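System – human S100A4 monomer protein, biochemical binding assay · Buffer or medium – Calcium-containing HEPES buffer, pH 7.2 · Timing – 5 min between mix addition and reading · Also added – TAMRA-labelled myosin IIA heavy-chain peptide probe, 5 nM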
SIRT5 block: SIRT5 desuccinylase inhibitors, primary screen, biochemical, fluorescence imaging, single point, set 5 | inhibition, % at 15 µM | 330,000 tested, 1.1% active | Purified SirT5, succinyl-peptide AMC, trypsin-coupled fluorescence | AID 652115, 2013; in the data active means inhibition above about 15%
Target sequence (Q9NXA8 whole entry, looked up): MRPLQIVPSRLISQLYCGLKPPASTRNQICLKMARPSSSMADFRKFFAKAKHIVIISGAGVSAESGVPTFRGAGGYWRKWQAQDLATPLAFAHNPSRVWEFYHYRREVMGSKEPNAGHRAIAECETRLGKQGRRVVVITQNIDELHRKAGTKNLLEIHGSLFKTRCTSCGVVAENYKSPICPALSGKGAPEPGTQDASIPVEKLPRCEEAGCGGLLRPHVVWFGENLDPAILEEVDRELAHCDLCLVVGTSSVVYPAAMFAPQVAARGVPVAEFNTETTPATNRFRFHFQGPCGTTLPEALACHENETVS
F508del corr: F508del CFTR correction, initial screen, CFBE line, single point; 350,000 tested, 0.36% active; CFBE cells, YFP halide quenching; stimulated with forskolin plus potentiator P3; % fluorescence drop versus neutral controls; activity (quench increase), % at 7.58 µM;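 active means mean added fluorescence quench of at least 8% versus neutral control, with both replicates also reaching 8%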;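 further: cells transiently co-express mutant CFTR-F508del with the halide-sensitive YFP; corrector assay measuring rescue of mutant channel to the surface after 24 h compound exposure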
rRNA inh HTS: reduced GFP signal of wild-type E. coli, primary screen, bacterial rRNA inhibitor project, GFP/RFP fluorescence, OD600, single point; E. coli WT GFP vs humanized-ribosome RFP mutants, 24 h; hits give low values; DMSO median 0, no signal -100; GFP signal change (wild-type ribosome), % (no concentration beside the values); 350,000 tested, 1.6% active;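 active means significant combined selectivity score with lowered wild-type GFP, culture density cut under 30%, mutant RFP and density less affected; inactive means any of these conditions unmet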
Numbers without * were called inactive; x = no result shown.

SMILES	ERAP1 HTS inh	S100A4 inh HTS	SIRT5 block	F508del corr	rRNA inh HTS
C[C@H](CO)N1C[C@H](C)[C@@H](CN(C)S(=O)(=O)c2cn(C)cn2)Oc2ccc(NC(=O)CCN3CCOCC3)cc2C1=O	9	8	14	-2	2
CCOc1ccccc1N1CCN(S(=O)(=O)c2cccs2)CC1	-1	-1	-4	-2	-24*
COc1cccc(NC(=O)CN(C)C(C)C(=O)Nc2ccc(S(=O)(=O)N3CCOCC3)cc2)c1 (stereo not given)	1	-3	-1	-2	-6
COc1ccc(S(=O)(=O)Nc2ccc3c(c2)CC(=O)N([C@@H](C)CO)C[C@H](C)[C@H](CN(C)S(=O)(=O)c2ccccc2)O3)cc1	x	x	x	0	4
CC(C)CC#Cc1ccc2c(c1)O[C@H](CN(C)C(=O)CC1CC1)[C@H](C)CN([C@@H](C)CO)S2(=O)=O	1	11	18*	1	-10
COc1ccc(OCc2cc(C(=O)N3CCN(C4CCCC4)CC3)no2)c(Cl)c1	0	-16	-2	1	-29*
COc1ccc(C#Cc2ccc3c(c2)[C@]2(C(=O)N3)[C@H](c3ccc(OCCO)cc3)N3[C@H](c4ccccc4)[C@H](c4ccccc4)OC(=O)[C@H]3[C@@H]2C(=O)N2CCc3cc(OC)c(OC)cc3C2)cc1	-2	-49	15*	-3	x
C[C@H](O)C#Cc1ccc2c(c1)O[C@H](CN(C)Cc1ccc(-c3ccccc3)cc1)[C@@H](C)CN([C@@H](C)CO)S2(=O)=O	3	-2	30*	-3	-4
CCn1c(C)[n+](CC)c2ccc(C(=O)N(C)c3ccccc3)cc21	71*	-2	-2	-1	27
CN(C)CC(=O)N[C@@H]1CC[C@H](CC(=O)O)O[C@@H]1CO	2	7	-2	-2	-2
Cc1cccc(N/C=C(\[N+](=O)[O-])S(=O)(=O)c2ccccc2)c1	0	-6	40*	2	-5
C[C@H]1CN([C@@H](C)CO)C(=O)c2cc(C3=CCCC3)cnc2O[C@@H]1CN(C)C(=O)Cc1ccncc1	1	-13	-1	-2	0
CCN(CC)CCCNC(=O)CSc1c2c(nc3cc(Cl)ccc13)CCCC2	-5	12	-3	0	13
CCOC(=O)C1=CCN(S(=O)(=O)c2ccc(F)cc2)C1c1ccc(C)cc1 (stereo not given)	-6	-3	-3	3	-17
Cc1cc(C(=O)N/N=C2/CC(C)CC(C)(C)C2)c(C)o1 (stereo not given)	-6	-4	41*	-4	12
C[C@@H]1CN([C@H](C)CO)S(=O)(=O)c2ccc(C#CC3CCCC3)cc2O[C@@H]1CN(C)Cc1cncnc1	x	x	x	1	-20
O=C(N[C@@H]1CC[C@@H](CCn2cc(-c3ccccc3)nn2)O[C@H]1CO)c1ccccc1F	3	-3	1	0	0
Cc1ccc(S(=O)(=O)Nc2ccc3c(c2)C(=O)N([C@@H](C)CO)C[C@H](C)[C@@H](CN(C)C(=O)Nc2ccc(C(F)(F)F)cc2)OCCCC[C@@H](C)O3)cc1	6	-1	18*	-1	1
O=C(NCc1ccccc1)[C@@H]1[C@@H](CO)[C@@H]2Cn3c(ccc(-c4cccc(F)c4)c3=O)[C@H]1N2	-2	12	-33	x	2
COC(=O)C[C@@H]1CC[C@@H]2[C@H](COc3ccc(NC(=O)Nc4cc(C)cc(C)c4)cc3C(=O)N2C)O1	2	-3	2	x	-4
CCc1ccc(NC(=O)Cc2c(C(=O)O)n(C)c3ccccc23)cc1	2	0	-3	-1	-38
COCCOC(=O)N1C(=O)[C@@]2(c3cc(C#CCC(C(=O)OC)C(=O)OC)ccc31)[C@H](c1ccccc1OCCO)N1[C@H](c3ccccc3)[C@H](c3ccccc3)OC(=O)[C@H]1[C@@H]2C(=O)NC[C@H](O)c1ccccc1	2	0	16*	0	x
O=C(C[C@H]1C[C@@H]2c3cc(NC(=O)CC4CC4)ccc3O[C@@H]2[C@H](CO)O1)NCc1ccccc1F	0	1	-2	0	-2
COc1ccc(S(=O)(=O)Nc2ccc3c(c2)C(=O)N([C@@H](C)CO)C[C@@H](C)[C@@H](CN(C)Cc2ccccc2)OCCCC[C@H](C)O3)cc1	x	x	x	3	1
Cc1ccccc1S(=O)(=O)N(C)C[C@H]1OCc2ccccc2-c2c(n(C)c3ccccc23)C(=O)N([C@H](C)CO)C[C@H]1C	2	4	16*	4	2
Cc1ccc(S(=O)(=O)N2CC[C@@H]3[C@H](CO)Nc4ccc(-c5ccccc5F)cc4[C@@H]32)cc1	1	4	7	-2	0

Compound activity: PubChem, Broad Institute
